According to the RNAGym collection of RNA variant scans (doi:10.1126/science.aae0568):
Variants at the floor of the assay were thinned out.

B1: tRNA (parent)
chain: GUUCCGUUGGCGUAAUGGUAACGCGUCUCCCUCCUAAGGAGAAGACUGCGGGUUCGAGUCCCGUACGGAACG

Variants of: B1
Experiment: yeast fitness relative to wild type (ratio to wild type); higher = fitter; tRNA-Arg(CCU), competitive growth, 37 C, YPD
Procedure, shortened: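 Changes in genotype frequencies gave Darwinian fitness relative to wild type. Frequencies were read by 100-nucleotide paired-end sequencing of gene amplicons before and after pooled Saccharomyces cerevisiae strains, carrying tRNA-Arg(CCU) gene variants at the native locus, were competed in YPD at 37°C for 24 hours in six replicates. A genotype was kept only with ≥ 100 starting reads, and estimates < 0.5 were set to 0.5.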

| Variant | yeast fitness |
| --- | --- |
| GUUCCGUUGGCGUAAAGGUACCGCGUCUCCCUCCUGAGGAGAAAACUGCGGGUUCGAGACCCGUACGGAACG [U16A A21C A36G G44A U59A] | ≤ 0.5 |
| GUUCCGUUGGCGUAUUGGUAACGCGUCUCCCUCCUAAGGAGAAGACUGCGGGUCCGAGUCCCGUACGGAACG [A15U U54C] | 0.703 |
| GUUCCGUUGGCGUAUUGGUAACGCGUCUCCCUCCUAAGGAGAAGACUGCGGGUGCGAGUCCCGUACGGAACG [A15U U54G] | 0.539 |
| GUUCCGUUGGCGUAAAGGUAUCGCGUUUCCCUCCUAAGGUGAAGACUGCGGGUUCGAGUCCCGUUCGGACCG [U16A A21U C27U A40U A65U A70C] | ≤ 0.5 |
| GUUCCGUUGGCGUAAAGGUAUCGCGUCUCCCUCCUAAGGAGAAGCCUGCGGGUUCGAGUCCCGUACGGAACG [U16A A21U A45C] | ≤ 0.5 |
| GUUCCGUUGGCGUAUUGGUAACGCGUCCCCCUCCUAAGGAGAAAACUGCGGGUUCGGGUCCCGUACGGAACG [A15U U28C G44A A57G] | ≤ 0.5 |
| GUUCCGUUGGCGUAAAGGUGACGCGUUUCCCUCCUAAGGACAAGACUGCGGGUUCGAGUCCCAUACGGAACG [U16A A20G C27U G41C G63A] | ≤ 0.5 |
| GUUCCGUUGGCGUAAAGGUAACGCGUCUCCCUCCUACGGAGAAGACUGCGGGUUCGAGUACCGCACGGAACG [U16A A37C C60A U64C] | ≤ 0.5 |
| GUUCCGUUGGCGUAAAGGUCAUGCGUCUCCCUUCUAAGGAGGAGACUGCGGGUUCGAGUCCCGUACGGAACG [U16A A20C C22U C33U A42G] | ≤ 0.5 |
| GUUCCGUUGGCGUAAAGGUAUCGAGUCUCCCUCCUAAGGAGAAGACUGCGGGUUCGAGUCCCGUACGGAACG [U16A A21U C24A] | ≤ 0.5 |
| GUUCCGUUGGCGUAAAGGUAACGCGUCUCCCUCCUAAGGCGAAGACUGCGGGUUAGAGUCCCGUAAGGAACG [U16A A40C C55A C66A] | ≤ 0.5 |
| GUUCCGUUGGCGUAAAGGUAACGCGUCUCCCUCCUCGGGAGAAGACUGCGGGUUCCAGUCCCGUACGGAACG [U16A A36C A37G G56C] | ≤ 0.5 |
| GUUCCGUUGGCGUAUUGGUAACGCGCCUCCCUCCUAAGGAGAAGACUGCGGGUUCGAGUCCCGUACGGAACG [A15U U26C] | 0.81 |
| GUUCCGUUGGCGUAAAGGUCACGGGUCUCCCUGCUAAGGAGAAGACUGCGGGUUCGAGUCCCGUACGGAACG [U16A A20C C24G C33G] | ≤ 0.5 |
| GUUCCGUUGGCGUAUUGGUAACGCGUCACCCUCCUAAGGAGAAGACUGCGGGUUCGAGUCCCGUACGGAACG [A15U U28A] | 0.57 |
| GUUCCGUUGGCGUAAAGGUAGCGCGUCUCCCUCUUAAGGAGAAGACUGCGGGUUCGAGUCCCGUACCGAACG [U16A A21G C34U G67C] | ≤ 0.5 |
| GUUCCGUUGGCGUAAAGGUAACGCGUCUCCCUCCUAGGGCGAAGACUGCGGGUUCGAAUCCCGUACGGAACG [U16A A37G A40C G58A] | 0.604 |
| GUUCCGUUGGCGUAAAGGUAACGCGUCUCCCUCCUGAGGAGAAGACUGCGAGUUCGAGUCCCGCGCGGAACG [U16A A36G G51A U64C A65G] | ≤ 0.5 |
| GUUCCGUUGGCGUAUUGGUAACGCGUCCCCCUCCUAAGGAGAAGACUGCGGGUUGGAGUCCCGUACGGAACG [A15U U28C C55G] | 0.589 |

| Variant | yeast fitness |
| --- | --- |
| GUUCCGUUGGCGUAAAGGUUACGCGUCUCCCUCCUAAGGAGAAGACUGCAGGUUCGAGUCCCGUACGGAACG [U16A A20U G50A] | 0.513 |
| GUUCCGUUGGCGUAAAGGUAACGCGUCUCCCUCCUAAGGAGAUGACUGCGGGUUCGAGUCCCGUACGGAACG [U16A A43U] | 1.14 |
| GUUCCGUUGGCGUAAAGGUAACGCGUCUCCCUCCUAAGGAGAGGACUGCGGGUUCGAGUCCCGUACGGAACG [U16A A43G] | 1.01 |
| GUUCCGUUGGCGUAUUGGUAACGCGUCACCCUCCUAAAGAGAAGACUGCGGCUUCGAGUGCCGUACGGAACG [A15U U28A G38A G52C C60G] | ≤ 0.5 |
| GUUCCGUUGGCGUAUUGGUAACGCGUCUCCCUCCAAAGGAGAGGACUGCGGGUUCGAGUCCCGUACCGAACG [A15U U35A A43G G67C] | ≤ 0.5 |
| GUUCCGUUGGCGUAAAGGUAACGCGUCUCCCUCCUAUGGAGAAGACUGCGGGUUCAAGUCCCGUUCGGAACG [U16A A37U G56A A65U] | ≤ 0.5 |
| GUUCCGUUGGCGUAUUGGUAACGCGUCUCCCGCCUAAGGAGAAAACUGCGGAUUCGAGUCUCGUACGGCACG [A15U U32G G44A G52A C61U A69C] | ≤ 0.5 |
| GUUCCGUUGGCGUAUUGGUAACGCGUCUCCCGCCUAAGGAGAAAACUGCGGGUUCGAGUCCCGUACGGAACG [A15U U32G G44A] | 0.555 |
| GUUCCGUUGGCGUAAAGGUAACGCGUCUCCCUCCUAAGGAGCAGACUGCGGGUACGAGUCCCGUACGGAACG [U16A A42C U54A] | ≤ 0.5 |
| GUUCCGUUGGCGUAAAGGUCACGCGUCUGCCUCCUAAGGAGAAGACUGCGGGUUCGAGUCCCAUACGCAACG [U16A A20C C29G G63A G68C] | ≤ 0.5 |
| GUUCCGUUGGCGUAUUGGUAACGCGUCACCCUGCUAAGGAGAAGACUGCGGGUUCAAGUCCCGUACGGAACG [A15U U28A C33G G56A] | ≤ 0.5 |
| GUUCCGUUGGCGUAUUGGUAACGCGUCACCCUGCUAAGGAGAAGACUGCGGGUUCGAGUCCCGUGCGGAACG [A15U U28A C33G A65G] | ≤ 0.5 |
| GUUCCGUUGGCGUAAAGGUAACGCGUCUCCCUCCUAUGGAGAAGACUGCGGGUUCGAGUCCAGUACGGAACG [U16A A37U C62A] | ≤ 0.5 |
| GUUCCGUUGGCGUAAAGGUAACGCGUCUCCCUCCUAUGGAGAAGACUGCGGGUUCGAGUCCGGUACGGAACG [U16A A37U C62G] | ≤ 0.5 |
| GUUCCGUUGGCGUAAAGGUACCGCGUCUCCCUCCUAAGGAGAAGACUGCGGGUUCGAGUCCCGUACGGAACG [U16A A21C] | 0.686 |
| GUUCCGUUGGCGUAUUGGUAACGCGUCUCCCUCCUAAGGAGAAGACAGCGGGUUCGAAUCCCGUCCGGAACG [A15U U47A G58A A65C] | ≤ 0.5 |
| GUUCCGUUGGCGUAAAGGUAACGCGUCUCCCUCCUACGGAGAAGACUGCGGGUUCGAGUCCCGUACGGAACG [U16A A37C] | 0.653 |
| GUUCCGUUGGCGUAUUGGUAACGCGUCACCCUCCUAAGGCGAAGAGUGCGGGUUCGAGUCCCGUACGGAACG [A15U U28A A40C C46G] | ≤ 0.5 |
| GUUCCGUUGGCGUAUUGGUAACGCGUCUCCCCCCUAAGGAGCAGACUGCGGGUUCGAGUCCCGUACGGAACG [A15U U32C A42C] | 0.596 |
